TbHK1 inh: T. brucei hexokinase 1 inhibition. recombinant TbHK1, G6PDH-coupled NADH A340. inhibition, % at 10 µM. hit rate 0.11% among 220,000;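 active = inhibition of 50% or more in the single-dose primary screen; inactive = inhibition below 50%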
MDM2 E3 inh: inhibitors of human Mdm2 E3 ubiquitin ligase; Q00987; cell-based MDM2 ubiquitination luciferase reporter, 2 h; 0 = plate control, 100 = twice control, blank-subtracted; signal enhancement, % at 5 µM; hit rate 0.11% among 210,000; AID 1230;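 active = signal enhancement of 30% or more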;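 also: luminescence tracks abundance of the self-degrading MDM2-luciferase fusion protein; higher signal means inhibition of MDM2 E3 ligase activity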
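system = mammalian cells stably expressing self-ubiquitinating, self-degrading MDM2 E3–luciferase fusion | quantity = 2000 cells per well seeded | incubation = 4 h cell settling then 2 h compound exposure, 37 °C | signal = SteadyLite luminescence, 15 min reagent step | benchmarks = plate control and blank wells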
Hck-Nef inh: blocks Nef-activated human Hck kinase; P08631; Recombinant Hck-YEEI plus Nef, Z-Lyte FRET kinase assay; inhibition, % at 20 µM; hit rate 0.68% among 220,000;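 active = Hck-Nef kinase inhibition above about 50%, limit read from the data; inactive = inhibition below that limit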;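 also: 0% = DMSO with Hck plus Nef and 100% = Hck alone without Nef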
Wee1 degr inh: inhibitors of human Wee1 degradation; P30291; hit rate 1.2% among 220,000; HeLa Luc-Wee1K328M stability, luciferase luminescence; 100% = proteasome inhibitor MG132 effect; reporter increase, % at 5 µM;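 active = activation above the mean of all tested compounds plus 3 SD, set per screening run, cut at about 8.8% in these data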;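 also: cells exposed to compound for 20 h before luminescence read; 0% = DMSO alone and 100% = MG132 at 30 µM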
Target sequence (P30291 whole entry K328M): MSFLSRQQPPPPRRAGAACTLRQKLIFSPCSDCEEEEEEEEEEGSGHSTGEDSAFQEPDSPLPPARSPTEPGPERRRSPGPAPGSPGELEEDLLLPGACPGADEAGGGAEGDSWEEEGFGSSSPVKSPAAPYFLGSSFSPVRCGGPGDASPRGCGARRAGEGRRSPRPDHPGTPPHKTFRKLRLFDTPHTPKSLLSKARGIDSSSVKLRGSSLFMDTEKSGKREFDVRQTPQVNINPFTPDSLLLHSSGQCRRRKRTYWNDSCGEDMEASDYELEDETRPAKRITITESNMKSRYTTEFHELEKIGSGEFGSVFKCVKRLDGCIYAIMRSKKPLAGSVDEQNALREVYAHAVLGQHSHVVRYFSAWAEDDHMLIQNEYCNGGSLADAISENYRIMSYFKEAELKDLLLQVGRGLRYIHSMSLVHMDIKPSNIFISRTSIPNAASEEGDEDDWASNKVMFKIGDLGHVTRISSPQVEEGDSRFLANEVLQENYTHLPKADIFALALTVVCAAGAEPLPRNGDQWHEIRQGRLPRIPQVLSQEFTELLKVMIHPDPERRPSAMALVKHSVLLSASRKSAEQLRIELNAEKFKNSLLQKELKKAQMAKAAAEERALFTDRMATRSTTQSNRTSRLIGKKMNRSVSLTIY
14-3-3 Bad PPI: disrupts binding of bovine 14-3-3 zeta to phospho-Bad peptide; TR-FRET 14-3-3zeta/Dy647-pBad peptide displacement, 1 h; inhibition, % at 21.7 µM; hit rate 0.71% among 220,000; AID 781;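 active = inhibition above about 70%, limit read from the data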;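 also: 0% = full 14-3-3 plus peptide FRET controls and 100% = background without 14-3-3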
Hck-Nef confirm: Hck-Nef kinase inhibition, confirmation; shares compounds with Hck-Nef inh; Recombinant Hck-YEEI:Nef, Z-Lyte FRET kinase assay; calls only at 10 µM; hit rate 28% among 1,300;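 active = average inhibition of at least 50%, with Z-scores no higher than 3 in both the phospho-tyrosine peptide and fluorescence counterscreens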
* marks the source's active call; other numbers are inactive results; i = inactive; x = no result given; + = active, no number. Hits are enriched below; roughly 2.7% of the tested compounds scored in any of these assays.

SMILES | TbHK1 inh | MDM2 E3 inh | Hck-Nef inh | Wee1 degr inh | 14-3-3 Bad PPI | Hck-Nef confirm
O=C(O)c1ccc(N/N=C/c2ccc(OC(=O)c3cccc(Cl)c3)cc2)cc1 | -60 | x | 56* | -2 | 32 | +
Cc1c(C(=O)NCC2COc3ccccc3O2)oc2ccc(S(=O)(=O)N3CCOCC3)cc12 (stereo not given) | -13 | -19 | 0 | 9.1* | 4 | x
COC(=O)CC1C(=O)NCCN1C(=S)NC(=O)c1sc2ccccc2c1Cl (stereo not given) | -5 | -4 | 27 | 10* | 1 | x
CCC(=O)NC(Nc1nc(C)cs1)(C(=O)OC)C(F)(F)F (stereo not given) | 0 | -4 | 3 | -1 | 5 | x
O=[N+]([O-])c1cccc(CSc2nc3ccccc3[nH]2)c1 | 2 | -10 | 1 | -1 | 5 | x
O=C(O)CSc1cccc[n+]1[O-] | 4 | 1 | 1 | -3 | -10 | x
Cc1ccc(CN2CCN(Cc3cnc(N4CCOCC4)s3)CC2CCO)o1 (stereo not given) | -4 | -12 | 61* | 2 | -10 | i
Cc1nc2cc(NC(=O)Nc3ccc(Br)cc3)ccc2o1 | -2 | -12 | 9 | 3 | -11 | x
O=C(Oc1cccnc1)c1ccco1 | 3 | 12 | -19 | -2 | 81* | x
Cc1c(C(=O)NCCSCc2c(F)cccc2Cl)cnn1-c1ccc(F)cc1 | -2 | -14 | 0 | 2 | -11 | x
CCSc1nnc(-c2ccncc2)o1 | -4 | -20 | -1 | 0 | 0 | x
O=C(O)CCCN=C1CCCc2ccccc2N1 | 21 | -3 | -20 | 0 | 7 | x
Cc1c(Cl)cccc1NC(=S)NCCc1ccc(C(F)(F)F)cc1 | 8 | -16 | -6 | -1 | -17 | x
COc1ccc(N2CCN(C(C)C(=O)N3CCCC3)CC2)cc1 (stereo not given) | 11 | -18 | 12 | 4 | 79* | x
O=C(N=Nc1c(O)[nH]c2ccc(Br)cc12)c1cc(-c2cccs2)nc2ccccc12 | -25 | -6 | 163* | 2 | 86* | i
Cc1cccn2c(=O)c3cc(C(=O)O)n(C)c3nc12 | -24 | 2 | 52* | 1 | 8 | i
C(=C\c1nccc2c1[nH]c1ccccc12)/c1ccccc1 | -6 | -3 | 164* | 5 | 0 | x
COC(=O)C(=O)/C=C(\O)c1c(C)cc(C)cc1C | -18 | 2 | 17 | 0 | -7 | x
O=C(O)c1ccc(OCc2cn3ccccc3n2)cc1 | -9 | x | 6 | -1 | 1 | x
Cn1cccc1/C=C1\SC(=Nc2cccc(O)c2)NC1=O | -8 | -8 | 85* | 1 | 0 | +
CCOc1cc(C2c3c(oc4ccccc4c3=O)C(=O)N2c2nccs2)ccc1O (stereo not given) | -14 | x | 85* | 1 | 27 | i
COc1cc(/C=C(/C#N)c2ccc(F)cc2)ccc1OCc1ccc(C(=O)O)o1 | -33 | -17 | 55* | -4 | 2 | +
N=C1/C(=C\c2ccc(-c3cccc(Cl)c3)o2)C(=O)N=C2SC=C(c3ccccc3)N12 | 13 | -14 | 3 | 5 | 3 | x
CN(c1ccc(F)cc1)S(=O)(=O)c1ccc(Cl)c(C(=O)OCC(=O)NCc2ccco2)c1 | 8 | -2 | 13 | 2 | -4 | x
COc1ccccc1N1C(=N)S/C(=C\c2ccc(-c3ccccc3C(=O)O)o2)C1=O | -1 | -2 | 60* | -1 | -10 | +
SMILES | TbHK1 inh | MDM2 E3 inh | Hck-Nef inh | Wee1 degr inh | 14-3-3 Bad PPI | Hck-Nef confirm
NC(=O)c1ccsc1NC(=O)C1CC1 | -13 | -9 | 75* | x | 2 | +
O=[N+]([O-])c1cc(S(=O)(=O)N2CCOCC2)ccc1N1CCCC1 | -3 | -4 | 17 | 0 | -1 | x
Cc1nc2ccc(N=NC3=C(O)CC(C)(C)CC3=O)cc2s1 | 24 | -12 | 3 | 1 | 1 | x
CCCCn1c(NC(=O)c2ccco2)c(S(=O)(=O)c2ccc(C)cc2)c2nc3ccccc3nc21 | -4 | -10 | 49 | -1 | 6 | x
Cc1c(-n2c(O)c(C3=c4ccccc4=NC3=O)sc2=S)c(=O)n(-c2ccccc2)n1C | 0 | 8 | 100* | 1 | 40 | +
CSc1ccc(/C=N/Nc2cccc(C(=O)O)c2)cc1 | -10 | -79 | 37 | 4 | 85* | x
O=C(O)[C@H](Cc1ccccc1)NC(=O)C(c1ccccc1)(c1ccccc1)c1ccccc1 | -5 | x | 9 | -1 | 88* | x
Nc1ccc(-c2nc3ccc(N)cc3s2)cc1 | -102 | x | 61* | -2 | 7 | i
CC(C)CN(C)C(=O)CCc1nnc(Cc2cccc(C(F)(F)F)c2)o1 | -5 | -7 | 11 | -1 | -12 | x
O=C(CCC(=O)OCC(F)(F)C(F)F)Nc1ccccc1F | 1 | -9 | 13 | -1 | -12 | x
CCOC(=O)C1=C(C)C(c2ccccc2O)NC(=O)N1 (stereo not given) | -6 | -12 | 57* | -1 | 6 | i
O=C(Nc1nc(-c2ccc3c(c2)OCCO3)cs1)C1CCCC1 | -5 | -3 | 30 | 3 | -8 | x
CC(C)C(=O)NC(NC(=S)Nc1cccc2cccnc12)C(Cl)(Cl)Cl (stereo not given) | -4 | -4 | 2 | 1 | -3 | x
Cc1ccc(-c2nnc(SCC(=O)Nc3sc(C)c(C)c3C#N)n2C)cc1 | 2 | 7 | 50* | 1 | 46 | i
COc1ccc(C)cc1S(=O)(=O)N(C)CC(=O)NC1CCCCC1 | -4 | 30* | 2 | -1 | 0 | x
CC(=O)Oc1cccc2c1C(=O)c1c(OC(C)=O)cc(C(=O)O)cc1C2=O | 10 | x | -7 | -2 | 41 | x
CCOc1ccc(NC(=S)Nc2cc(OC)c(Cl)cc2OC)cc1 | 3 | -7 | -26 | 1 | 13 | x
COc1ccc(NC(=O)/C(C#N)=C\c2ccc(OCc3ccc(C(=O)O)cc3)c(OC)c2)cc1 | -15 | 30* | 70* | -2 | -11 | i
CCc1ccc(NC(=S)N2CCCCCCC2)cc1 | -3 | -4 | 15 | 0 | -8 | x
Cc1nn(C)c(C)c1NC(=O)CSc1nc(-c2ccccc2Cl)nc2c1cnn2-c1ccccc1 | -18 | -20 | 83* | -2 | 67 | i
Cc1cccc(NC(=O)COn2nnc3ccc(S(C)(=O)=O)cc32)c1 | -5 | -13 | 25 | -1 | -5 | x
O=C(CCc1ccc(O)cc1)c1c(O)cc(O)cc1O | -34 | -14 | 63* | x | -5 | x
Cc1cc(=O)oc2c1c(C)nn2-c1nn[nH]n1 | -2 | -6 | 1 | -3 | 15 | x
